Measurements collected from several papers.
Lines come from different studies, so protocols differ.
Target: Serine/threonine-protein kinase SIK3 (SIK3, Homo sapiens, UniProt Q9Y2K2)

| Compound | observed | mode | technique | concentration | quantity | value |
| --- | --- | --- | --- | --- | --- | --- |
| COc1cc(Cl)c(C(=O)N[C@@H](CN[C@H]2CC[C@@H](N)CC2)Cc2ccc(C#N)cc2)cc1-c1ccc(CN[C@H](C)c2ccc(C)cc2)o1 | enzyme activity | inhibitor | – | 1 µM | remaining activity | 102% |
| Cc1sc(C(=O)NC2COC2)cc1-n1cc(NC(=O)Nc2c(F)cccc2Cl)cn1 | enzyme activity | inhibitor | – | 10 µM | remaining activity | 86.9% |
| COc1cc(Nc2cnc(C#N)c(O[C@H](C)CN(C)C)n2)ncc1-c1cnn(C)c1 | enzyme activity | inhibitor | radiometric | 1 µM | remaining activity | 89% |
| Nc1ncnc2occ(-c3ccc(NC(=O)Nc4cc(C(F)(F)F)ccc4F)cc3)c12 | cell-free assay | inhibitor | – | 20 µM | remaining signal | 76% |
| Cc1ccc(C(=O)Nc2ccc(CN3CCN(C)CC3)c(C(F)(F)F)c2)cc1C#Cc1cnc2cccnn12 | enzyme activity | inhibitor | – | 23.5 nM | remaining activity | 87% |
| COc1cc(/C=C/C(=O)CC(=O)/C=C/c2ccc(O)c(OC)c2)ccc1O | enzyme activity | inhibitor | – | 1 µM | activity vs control | 91% |
| CN(C(=O)c1ccccc1)c1cc(N(C)c2ccc3c(c2)CCc2ccc(C(=O)NCCN4CCOCC4)cc2C3=O)ccc1F | cell-free assay | – | competition with immobilised ligand | 1 µM | remaining binding | 74% |
| CC(C)(C)c1nc2c(s1)c1nc(N)ncc1c1ccc(NS(=O)(=O)c3c(F)cccc3F)c(F)c12 | enzyme activity | inhibitor | radiometric | 1 µM | remaining activity | 98% |
| O=C(Nc1cnn(-c2csc(C(=O)NC3COC3)c2)c1)Nc1c(F)cccc1Cl | enzyme activity | inhibitor | – | 5 µM | remaining activity | 94.5% |
| FC(F)(F)Oc1cccc(-c2cnc3ccc(-c4ccncc4)nn23)c1 | enzyme activity | inhibitor | radiometric | 5 µM | activity vs control | 102% |
| CC(C)(C)c1nc(-c2cccc(NS(=O)(=O)c3c(F)cccc3F)c2F)c(-c2ccnc(N)n2)s1 | enzyme activity | inhibitor | radiometric | 1 µM | remaining activity | 60% |
| O=S(=O)(NC1CCC(c2cc(F)ccc2F)(S(=O)(=O)c2ccc(Cl)cc2)CC1)C(F)(F)F (stereo not drawn) | cell-free assay | – | competition with immobilised ligand | 1 µM | remaining binding | 100% |
